# Assay outcomes: PubChem BioAssay, several laboratories
# The list is not random: actives were taken first. Their share in the collection is about 4.9%.
# STAT1 act = STAT1 signaling activators, primary screen, cell-based, HTS, luciferase reporter; actives 2.6% (n = 200,000); NIH 3T3 STAT1-luciferase reporter, IFN-gamma, luminescence; 100% = IFN-gamma alone, no compound; activation (% of control), % at 5.5 µM;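 active = activation above the screen-wide mean activation plus 3 SD, cut at about 130% in these data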;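 also: raw ratio to IFN-gamma control signal so 100% means no change and 0% no light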
# NF-kB expr up = activators of NF-kB expression in neurons, primary screen, cell-based, HTS; human neuronal cells, NF-kB reporter expression; hits give high values; actives 1.6% (n = 190,000); fold change at 12.5 µM; in the data active = fold change above about 3.3
# STAT3 blocker = IL-6 driven STAT3 reporter inhibitors, primary screen, U3A cells, luciferase, luminescence, MLSCN library; IL-6 STAT3-luciferase reporter; host cell line lacks STAT1; inhibition, % at 5.5 µM; actives 0.89% (n = 190,000); AID 862, 2007;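 active = inhibition above the mean inhibition across all screened compounds plus 3 SD, cut at about 44% in these data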;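 also: 0% = DMSO only wells and 100% = 100 µM nifuroxazide control wells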
# STAT3 act = IL-6 driven STAT3 reporter potentiators, primary screen, U3A cells, luciferase, luminescence, MLSCN library; AID 871, 2007; activation (% of control), % at 5.6 µM; IL-6 STAT3-luciferase reporter; 100% = signal with IL-6 EC80 alone; actives 0.91% (n = 190,000);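 active = activation above the screen-wide mean of compound activation plus 3 SD, cut at about 130% in these data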;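 also: 0% = background luminescence of wells with medium and substrate only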
#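 Material: STAT1-lacking human U3A cells, STAT3 luciferase reporter | Benchmarks: IL-6-only wells as 100% reference | Probe or stimulus: IL-6 (33 ng/mL) | Timing: Compound 1 h, then IL-6 6 h at 37 °C | Detection: Luminescence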
# STAT1 inh = STAT1 signaling inhibitors, primary screen, cell-based, HTS, luciferase reporter | NIH 3T3 STAT1-luciferase reporter, IFN-gamma, luminescence | inhibition, % at 5.5 µM | actives 0.35% (n = 200,000) | AID 920, 2007;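 active = inhibition above a set limit, the mean inhibition across all tested compounds plus 3 SD, cut at about 34% in these data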;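 also: 0% = IFN-gamma with DMSO and 100% = IFN-gamma with 300 µM nifuroxazide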
# APP 5'UTR act = activators of APP 5'UTR luciferase reporter, primary screen, SH-SY5Y cells | SH-SY5Y APP 5'UTR luciferase reporter, luminescence; zero percent = DMSO vehicle wells | activation, % at 2 µM | actives 1% (n = 190,000);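 active = activation above a set limit, based on mean plus 3 SD of controls, cut at about 140% in these data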
# Active calls of the source: *; · = no result given.
SMILES,STAT1 act,NF-kB expr up,STAT3 blocker,STAT3 act,STAT1 inh,APP 5'UTR act
Cc1cc(/C=C2/SC(=S)N(c3cccc(Cl)c3)C2=O)c(C)n1-c1cccnc1,86,·,67*,44,19,-6
O=C(O)C1CCN(Cc2cccnc2)CC1,100,1,-4,103,0,18
COc1cc(C(=O)Nc2ccc(S(=O)(=O)N(C)c3ccccc3)cc2)cc(OC)c1OC,109,0.48,3,100,-10,3
CSC(=S)NCc1cccnc1,87,3.2,4,100,14,32
O=C(Cc1ccccc1)N/N=C/c1ccc2c(c1)OCO2,120,2,-13,119,-22,84
Cc1ccc(NC(=O)N2C(=O)C3(OCCO3)c3ccccc32)cc1,138*,2.2,-2,104,-42,91
COc1ccc(NC(=O)c2ccccc2C)c(OC)c1,97,1.2,15,90,3,0
CC12COC3(C(=O)Nc4ccccc4)CC1CCC32C (centres undefined),104,0.98,-2,104,-6,-1
Cc1cc(C)nc(NC(=O)CSc2nc3ccccc3s2)n1,119,3.1,-12,117,-20,48
CC(C)C(=O)NCCSc1c[nH]c2ccccc12,102,1.2,-15,121,-2,-6
C/C(=N\Nc1nc2c(s1)CCCC2)c1ccccc1,149*,2.1,-101,184*,-53,15
COCC(=O)NC1CCN(C(=O)Nc2ccc(Br)cc2)CC1,96,1.2,5,96,4,1
O=C(Nc1ccc(N2CCOCC2)cc1)c1ccncc1,97,1.1,1,100,-3,-3
CCN(CC)C(=O)CCc1nnc(Cc2cccc(C(F)(F)F)c2)o1,146*,3.3*,-9,110,-51,113
Cc1ccc(CN2C(=O)C3CCCN3c3ccc(S(=O)(=O)N4CCOCC4)cc32)cc1 (centres undefined),104,1.1,-15,114,-5,8
Cc1ccc(N=c2sc(C)c(C)n2C)cc1,133*,1.9,3,101,-38,46
CCN1C(=O)/C(=C/C=C2/CCCN2C)OC1=S,116,1.7,-3,106,-20,29
COc1cc(CNC(=O)c2cccc(COc3ccc(Cl)cc3)c2)cc(OC)c1,107,1.9,19,83,-8,139*
Cc1cc(C(=O)Nc2sc3c(c2C#N)CCC(C)C3)no1 (centres undefined),139*,1.1,25,81,-42,66
O=C(NC1=NCCS1)c1cccc(OC(F)F)c1,140*,4.1*,-2,106,-40,150*
O=C(c1ccccc1)c1cccs1,97,·,8,97,2,5
COc1ccc2c(c1OC)C(=O)N(c1cccc(C)c1)C2,135*,5.2*,22,84,-36,41
NNc1nc(-c2ccccc2)nc2sc3c(c12)CCCC3,140*,1.7,-40,139*,-44,171*
Cc1ccccc1C(=O)Nc1ccc(Cl)cn1,129*,2.5,14,95,-32,68
C/C(=N\Nc1cccc2cccnc12)c1ccccc1O,118,6.9*,-13,112,-20,202*
Cc1ccc2nc(/C(C#N)=C\c3ccc(N4CCOCC4)o3)[nH]c2c1,145*,2.5,16,89,-50,121
N=C1SCC(=O)N1c1nc(-c2ccccc2)cs1,150*,1.6,9,98,-55,-7
CCOc1ccc(OCC)c(NS(=O)(=O)c2ccc3c(c2)CCN3C(=O)C2CCC2)c1,95,0.91,9,94,6,1
Cc1cc(/C=C(\C#N)C(=O)NC2CCCCCC2)c(C)n1C,97,1.8,3,102,3,26
CCCCNC(=O)CN1C(=O)NC(CCc2ccccc2)C1=O (centres undefined),102,1.1,-5,108,-6,0
